Only some compounds are listed: those with a hit (about 1.9% of all), similar ones and a draw of the others.
Rce1 inhib: yeast Ras-converting enzyme inhibition | AID 2563 | calls only | yeast membranes, quenched prenylated peptide cleavage fluorescence | hit rate 0.27% among 290,000;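 active = fall in fluorescence gain of 50% or more versus controls, with final raw signal at or below 3038400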;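 also: plate controls were neutral control wells for no effect and wells lacking membranes for full effect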
Target sequence (Q03530 whole entry, looked up): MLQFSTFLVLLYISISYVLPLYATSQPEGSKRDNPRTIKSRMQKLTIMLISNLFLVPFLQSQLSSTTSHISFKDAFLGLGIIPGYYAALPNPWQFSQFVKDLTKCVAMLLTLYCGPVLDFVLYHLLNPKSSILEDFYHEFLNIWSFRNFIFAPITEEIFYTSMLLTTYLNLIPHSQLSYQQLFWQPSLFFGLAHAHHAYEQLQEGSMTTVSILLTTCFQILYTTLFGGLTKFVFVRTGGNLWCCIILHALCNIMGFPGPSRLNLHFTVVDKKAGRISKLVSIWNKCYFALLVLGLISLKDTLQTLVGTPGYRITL
KLK7 zymogen act: activates the human kallikrein-7 zymogen; P49862; purified proKLK7, EDANS-DABCYL substrate fluorescence; 100% is mature enzyme control, 0% vehicle; activation, % at 7 µM; hit rate 0.9% among 370,000; AID 652039;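 active = activation above the mean of all tested compounds plus 3 SD, computed per campaign excluding outliers beyond control limits, cut at about 13% in these data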
Target sequence (P49862 whole entry, looked up): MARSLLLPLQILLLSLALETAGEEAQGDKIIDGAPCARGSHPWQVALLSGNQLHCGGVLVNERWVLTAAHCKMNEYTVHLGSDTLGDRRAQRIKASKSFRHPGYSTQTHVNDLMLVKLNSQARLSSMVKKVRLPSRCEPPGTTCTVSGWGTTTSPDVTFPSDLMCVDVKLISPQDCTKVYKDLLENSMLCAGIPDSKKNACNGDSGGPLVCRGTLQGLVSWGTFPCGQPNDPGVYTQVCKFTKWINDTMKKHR
T cell HTS: modulates CD8 T cell binding to vesicles; 2C CD8+ T cell-vesicle binding, flow cytometry; stronger effect = lower value; response (vesicle binding), % at 7 µM; hit rate 0.068% among 330,000; AID 2052;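 active = response, share of CD8 T cells binding vesicles, and their 90th percentile fluorescence all below set limits, cut at about 80% in these data, passing the limit was not always enough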;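 also: values below 100% mean blocked vesicle binding to the CD8+ T cells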
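Benchmarks: naked versus QL9-loaded vesicles / Assay system: purified 2C TCR transgenic mouse naive CD8+ T cells / Technique: high-throughput flow cytometry with anti-B7-1 and anti-CD8 staining / Timing: Cell–vesicle co-incubation 1.5 h at 37 °C, staining 20 min on ice / Read-out: percent CD8+ FL2 mean versus row control / Probe or stimulus: QL9-loaded Drosophila micro-vesicles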
MIN6 prolif: inducers of beta-cell replication in MIN6 cells | MIN6 cells proliferation, ATPlite luminescence, 48 h; cells starved in 0.2% serum; 100% = growth in 10% serum | proliferation, % at 10 µM | hit rate 0.29% among 330,000;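 active = compounds whose signal lies at least 3.5 SD above the mean of all wells on their plate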;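 also: 0% = DMSO-treated cells in low-serum medium and 100% = 10% serum control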
V-ATPase pH: yeast V-ATPase proton transport regulation by pHLuorin | hit rate 0.37% among 350,000 | AID 504577 | response, % at 10 µM | S. cerevisiae, pHLuorin cytosolic pH fluorescence; in the data active = response mostly above about 7.3%, no sharp cut-off; inactive = mostly below about 5.4%; also: actives read high
Yeast superoxide: lowers age-related superoxide in aged yeast cells; superoxide response (% of plate mean), % at 10 µM; hit rate 0.18% among 330,000; S. cerevisiae aged cells, superoxide DHE fluorescence; stronger effect = lower value;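 active = superoxide response under a set limit, about three screen SD below normal, cut at about 65% in these data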;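 also: yeast aged for seven days with compound at 30 °C before DHE staining; 100% = average MFI of all compound-treated wells on the plate with controls excluded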
KLK7 act conf: proKLK7 activation, confirmation; shares compounds with KLK7 zymogen act; purified proKLK7, EDANS-DABCYL substrate fluorescence; scaled: vehicle 0, mature enzyme 100; activation, % at 7 µM; hit rate 68% among 3,200; AID 686949;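 active = activation, as change over the incubation, above the mean of all tested compounds plus 3 SD, cut at about 13% in these data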
EDANS-DABCYL int: optically interferes with EDANS-DABCYL signal, flagging KLK7 hits. shares compounds with KLK7 zymogen act. EDANS-DABCYL substrate fluorescence interference, no enzyme, 4 h; solvent 0%, active enzyme control 100%. activation, % at 7 µM. hit rate 80% among 3,200. AID 686952;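 active = activation above the all-compound mean plus 3 SD, ignoring values outside control-based bounds, cut at about 4.8% in these data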;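 also: value is the 4 h activation minus the activation read at time zero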
K7 EDANS ctr: optically interferes with EDANS-DABCYL fluorescence, kallikrein-7 activator counter-screen | AID 720493 | shares compounds with KLK7 zymogen act | EC50, µM | EDANS-DABCYL peptide fluorescence interference, no enzyme | hit rate 20% among 250;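 active = compounds that raise the fluorescence signal in this interference counterscreen, with EC50 at or below 10 µM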;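 also: intact quenched peptide substrate alone read at 355 nm excitation and 520 nm emission; signal is fluorescence gain from T0 to T4 after four hours at room temperature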
* marks the source's active call; other numbers are inactive results; i = inactive; . = no result given; + = active, no number.

SMILES | Rce1 inhib | KLK7 zymogen act | T cell HTS | MIN6 prolif | V-ATPase pH | Yeast superoxide | KLK7 act conf | EDANS-DABCYL int | others
COCCOC(=O)c1c(N)n(Cc2ccccc2)c2nc3ccccc3nc12 | i | 32* | 177 | -4 | 2 | 101 | -52 | -152
CCOC(=O)c1cncn1[C@@H](C)c1ccccc1 | . | 0 | 91 | -1 | -5 | 114 | . | .
CCCCn1c(N)c(C(=O)OCCOC)c2nc3ccccc3nc21 | i | 0 | 171 | -2 | -1 | 85 | . | .
COc1ccc(-c2cc(=Nc3ccccc3)c3cc(C)ccc3o2)cc1 | i | -14 | 805 | -6 | -2 | 89 | . | .
CC(C)OC(=O)c1c(N)n(CC2CCCO2)c2nc3ccccc3nc12 (centres undefined) | i | 48* | 453 | 1 | -1 | 97 | 73* | 72*
CC(=O)OC1C(O)C(C)OC(OC2C(OC(=O)C3CCC4C(C3)OC3(CC(OC(=O)/C=C/c5ccccc5)C(C)CO3)C43CO3)OC(C)C(O)C2OC(C)=O)C1O (centres undefined) | . | 0 | . | . | 0 | . | . | .
COc1ccc(-c2cc(=NCCC(=O)O)c3cc(C)ccc3o2)cc1 | i | 85* | . | . | 3 | . | 69* | 73*
COc1cc(C)cc2oc(=O)c(CC(=O)N3C[C@H]4C[C@@H](C3)c3cccc(=O)n3C4)c(C)c12 | i | 22* | 252 | 0 | 1 | 94 | 15* | 17*
CCOC(=O)c1c(N)n(Cc2ccco2)c2nc3ccccc3nc12 | . | 47* | 296 | 0 | 3 | 82 | 60* | 78*
CCOc1ccc(-c2cc(C)[n+](CCO)c(-c3ccc(OCC)cc3)c2)cc1 | i | 94* | 346 | -6 | -1 | 89 | 70* | 69*
COc1ccc2c(c1)[nH]c1c(C)nccc12 | . | 47* | 649 | 5 | -2 | 106 | 20* | 11* | K7 EDANS ctr=i
COc1c(C)cc(C(=O)C2CCCN(C3CCOCC3)C2)cc1C (centres undefined) | i | 0 | 189 | 1 | 5 | 90 | . | .
COc1cc(C2NCc3ccccc3-n3cccc32)ccc1O (centres undefined) | i | 0 | 151 | -1 | 1 | 89 | . | .
CCOC(=O)c1c(NC(=O)c2c(N)n(CCCOC)c3nc4ccccc4nc23)sc2c1CCCC2 | i | 0 | 599 | -4 | -1 | 102 | . | .
COc1ccc2c3c([nH]c2c1)C(C)=NCC3 | + | 54* | 631 | 5 | -42 | 91 | 58* | 72*
O=c1c2ccccc2nc(/C=C/c2ccc(O)cc2)n1-c1cccc(O)c1 | i | 214* | 286 | 2 | -1 | 110 | 207* | 78*
CC1=NCCc2c1[nH]c1cc(O)ccc21 | . | 80* | 140 | -2 | -93 | 96 | 68* | 71*
Cc1cc(O)c2c(C)c(CC(=O)N3C[C@H]4C[C@@H](C3)c3cccc(=O)n3C4)c(=O)oc2c1 | i | -6 | 212 | -1 | -1 | 84 | . | .
C#CC1(O)CCC2C3CCC4=CC(=O)CCC4=C3C=CC21C (centres undefined) | . | 14* | . | . | 2 | . | 9 | 11*
C=CCn1c(O)c(C=NCCCOc2ccc(CC)cc2)c(=O)[nH]c1=S | i | 0 | 381 | -2 | -3 | 107 | . | .
CC1CN(CC(=O)c2ccccc2Cl)CC(C)O1 (centres undefined) | i | 16* | i | -2 | -2 | 119 | 0 | 0
COc1cc2c(cc1OC)C1C(=O)c3ccc4c(c3OC1CO2)CC(C(C)C)O4 (centres undefined) | . | 0 | . | . | 1 | . | . | .
COc1ccc(-n2c(/C=C/c3ccc(O)cc3)nc3ccccc3c2=O)cc1 | i | 0 | 643 | -4 | 4 | 88 | . | .
O=c1c2ccccc2nc(/C=C/c2ccc(O)cc2)n1-c1ccc(O)cc1 | i | 26* | 0 | -1 | 8 | 101 | 14* | 2 | K7 EDANS ctr=>23
COc1ccc2cc(C(=O)C3CCCN(C4CCOCC4)C3)ccc2c1 (centres undefined) | i | 139* | 255 | -2 | 2 | 112 | 4 | 20*
SMILES | Rce1 inhib | KLK7 zymogen act | T cell HTS | MIN6 prolif | V-ATPase pH | Yeast superoxide | KLK7 act conf | EDANS-DABCYL int | others
COc1ccccc1C1CC2CCC(C1OC(C)=O)N2Cc1ccccc1 (centres undefined) | i | 0 | 139 | -1 | -3 | 108 | . | .
O=C(Nc1ccc(Cl)cc1)Nc1nccs1 | i | 1 | 179 | -4 | -3 | 97 | . | .
O=C(O)C1CN2CCC1CC2 (centres undefined) | i | 0 | 456 | 0 | -1 | 99 | . | .
CCOCCCn1c(N)c(C(=O)Nc2sc3c(c2C(=O)OC)CCCC3)c2nc3ccccc3nc21 | i | 28* | 193 | -4 | -3 | 96 | 1 | 1
CN1CCN(c2ccc([N+](=O)[O-])c(SCCO)c2)CC1 | i | 0 | 89 | -3 | -1 | 94 | . | .
O=C(Cc1cc(=O)oc2cc(O)ccc12)NN=Cc1ccc(N(CCCl)CCCl)cc1 | . | 119* | . | . | -1 | . | 44* | 31* | K7 EDANS ctr=i
O=P(OCC(F)(F)C(F)F)(N1CCOCC1)N1CCOCC1 | i | 0 | 225 | -2 | -3 | 85 | . | .
COCC(C)OC(=O)c1c(N)n(Cc2ccco2)c2nc3ccccc3nc12 (centres undefined) | i | 1 | 208 | -2 | -1 | 106 | . | .
COc1ccc(CC(C)NCCC(c2ccccc2)c2ccccc2)cc1 (centres undefined) | i | -1 | 286 | -4 | -2 | 95 | . | .
CCc1ccc2nc(N3CCC(C(=O)N4CCC5(CC4)OCCO5)CC3)sc2c1 | i | 0 | 290 | -4 | -5 | 100 | . | .
CN(C)c1ccc(/C=C2/C(=N\O)C3CCN2CC3)cc1 | i | 56* | 758 | 2 | 3 | 98 | 130* | 153*
Nc1c(C(=O)NCc2ccco2)c2nc3ccccc3nc2n1CCN1CCOCC1 | i | 34* | 400 | 1 | -2 | 100 | -12 | -17

High-throughput results from PubChem BioAssay.
